Assay outcomes: PubChem BioAssay, several laboratories
A selection: hits, their analogues and other compounds. The true share with any hit is near 2.6%.
TbMetRS inhib: Trypanosoma brucei MetRS inhibition; purified T. brucei MetRS, ATP depletion, Kinase-Glo luminescence; 0.4% of 360,000 active; inhibition, % at 11.9 µM;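 active means inhibition above a per-plate cutoff of the control wells' mean inhibition plus 3 SD, cut at about 5.5% in these data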;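 further: 0% = DMSO wells median and 100% = median of wells with control inhibitor compound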
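Material – parasite MetRS enzyme · Medium – HEPES-MgCl2-KCl buffer plus DTT, spermine, BSA, pyrophosphatase · Reagent – ATP, methionine and E. coli bulk tRNA substrates · Times – 15 min enzyme-compound preincubation, 2 h reaction, 10 min detection, 25 °C · Measured by – luminescence of leftover ATP · Evaluation – percent inhibition relative to median high and low control wells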
iPSC survival up: enhancers of human iPSC single-cell survival; survival enhancement, % at 20 µM; 0.044% of 360,000 active; hiPSC single-cell survival, ATPlite luminescence; 100% = ROCK inhibitor wells, 0% = DMSO; in the data active means survival enhancement above about 18%;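 further: cells exposed to compounds for 16 hours before the ATP read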
Exocytosis inh: lytic granule exocytosis inhibition; TALL-104 LAMP-1 surface exposure, flow cytometry; cells stimulated with thapsigargin and PMA; 0.66% of 360,000 active; inhibition, % at 10 µM;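 active means inhibition above about 55%, limit read from the data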
MC4R ag barr: human MC4R agonism via beta-arrestin. P32245. U2OS MC4R beta-arrestin complementation, luminescence; percent of melanotan II response, DMSO zero. activation, % at 8.9 µM. 0.98% of 360,000 active;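 active means activation above a per-plate cutoff, the mean activation of sample wells on that plate plus 3 SD, cut at about 8% in these data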
Target sequence (P32245 whole entry, looked up): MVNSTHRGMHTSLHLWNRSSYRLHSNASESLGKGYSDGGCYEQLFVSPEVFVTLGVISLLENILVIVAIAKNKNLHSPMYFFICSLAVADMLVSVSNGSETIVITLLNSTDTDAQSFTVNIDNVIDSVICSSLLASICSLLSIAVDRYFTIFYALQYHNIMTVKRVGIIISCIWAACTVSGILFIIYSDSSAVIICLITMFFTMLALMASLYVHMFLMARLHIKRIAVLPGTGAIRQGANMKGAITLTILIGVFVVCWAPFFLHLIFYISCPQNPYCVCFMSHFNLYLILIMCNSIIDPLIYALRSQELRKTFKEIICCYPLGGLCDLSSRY
ABCB6 inh 2: inhibitors of human ABC transporter ABCB6; Q9NP58; K562-ABCB6 porphyrin accumulation, flow cytometry, 1 h; hits give low values; fluorescence ratio to DMSO, % at 10 µM; 0.19% of 360,000 active;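 active means fluorescence ratio to DMSO below 75%, the collection mean minus 3 SD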;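 further: signal is porphyrin accumulated inside mitochondria; 100% equals median channel fluorescence of DMSO control wells; lower ratio means ABCB6 inhibition with less porphyrin fluorescence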
MC4R antag cAMP: blocks human MC4R cAMP signaling; AID 540295; P32245; MC4R-expressing cells, MTII-stimulated cAMP, LANCE TR-FRET; inhibition, % at 6.5 µM; 0.48% of 360,000 active;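 active means inhibition above its plate's cutoff, the mean of tested wells on that plate plus 3 SD, cut at about 29% in these data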;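 further: 0% = Melanotan II alone and 100% = Melanotan II plus saturating MCL0020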
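material = U2OS cells stably expressing human melanocortin 4 receptor (MC4R) | also added = Melanotan II challenge | dosing = single nominal compound dose of 6.5 µM | detection = TR-FRET with Eu-cAMP and labeled anti-cAMP, 671 nm | replication = singlicate | timing = compound 30 min, challenge 1 h, detection 1 h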
TbMetRS confirm: confirmation of Trypanosoma brucei MetRS inhibitors; 93% of 1,400 active; inhibition, % at 11.9 µM; shares compounds with TbMetRS inhib; T. brucei MetRS enzyme, luminescence (ATP depletion); AID 624412; in the data active means inhibition above about 7%
Jurkat cytotox: kills Jurkat cells in T. brucei MetRS counterscreen; shares compounds with TbMetRS inhib; inhibition, % at 8.3 µM; 12% of 1,400 active; Jurkat cells viability, ATP luminescence; in the data active means inhibition above about 15%;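 further: 0% = vehicle and 100% = reference inhibitor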
TbMetRS FP orth: T. brucei MetRS inhibition, orthogonal assay; purified T. brucei MetRS, fluorescence polarization; inhibition, % at 11.9 µM; shares compounds with TbMetRS inhib; 44% of 1,400 active; in the data active means inhibition above about 17%;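 further: 0% = vehicle wells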
* marks the source's active call; other numbers are inactive results; nt = not tested or not shown.

SMILES | TbMetRS inhib | iPSC survival up | Exocytosis inh | MC4R ag barr | ABCB6 inh 2 | MC4R antag cAMP | TbMetRS confirm | Jurkat cytotox | TbMetRS FP orth
O=C(NCc1nc2ccccc2[nH]1)C1=C[C@H](c2csc3ccccc23)C[C@H](OCc2ccc(CO)cc2)O1 | 58* | -3 | -2 | 1 | 92 | 19 | 93* | 4 | 62*
Cn1cnc2cc(NCc3ccc(Cl)cc3)ccc21 | 7.2* | -1 | 3 | -2 | 329 | -6 | 16* | 1 | 1
C[C@H](NC(=O)CCCOc1ccc(Cl)cc1Cl)c1nnc2ccccn12 | 7.4* | 1 | 0 | -4 | 94 | 1 | 16* | 1 | 6
CC(Sc1ccc(Cl)cc1)C(=O)NCc1ccc2c(c1)OCO2 (centres undefined) | 0 | 2 | 6 | 1 | 102 | 11 | nt | nt | nt
CC1=NN(c2ccc(F)cc2)C(=O)C1C(c1cccc(O)c1)c1c(C)[nH]n(-c2ccc(F)cc2)c1=O (centres undefined) | 19* | 7 | -2 | -1 | 91 | 2 | 3 | -6 | 2
Cc1ccc(C2Nc3ccccc3C(=O)N2CCCN2CCOCC2)cc1 (centres undefined) | -1 | -1 | 2 | 0 | 103 | 1 | nt | nt | nt
CCOC(=O)Cn1nc(C)n(-c2ccc(F)cc2)c1=O | -1 | -1 | 9 | 0 | 101 | 3 | nt | nt | nt
Cc1noc(C)c1C(=O)Nc1ccc(-c2nnc3n2CCCCC3)cc1 | 0 | 0 | 12 | -4 | 100 | 4 | nt | nt | nt
Cc1ccc(NC(=O)COC(=O)C2CCN(c3ccc(C(F)(F)F)cn3)CC2)cc1C | 0 | 0 | -4 | 4 | 98 | -3 | nt | nt | nt
Cn1c(=O)c2ccccc2n(Cc2ccccc2Cl)c1=O | -1 | 0 | 8 | 2 | 100 | 9 | nt | nt | nt
CC1(C(=O)Nc2ccc(Cl)c(Cl)c2)CCN1CCc1ccccc1 (centres undefined) | 0 | -1 | 20 | -2 | 101 | 14 | nt | nt | nt
Cc1ccc(S(=O)(=O)NC(=O)C2(C)CCN2C(=O)Cc2ccc(C(C)(C)C)cc2)cc1 (centres undefined) | 1 | 2 | -4 | -2 | 95 | 14 | nt | nt | nt
COc1ccncc1-c1ccc(C2=CC(=O)CC(C)(C)C2=O)cc1 | 0 | -2 | 1 | 0 | 99 | 4 | nt | nt | nt
Cc1ccc(S(=O)(=O)N2CCN(Cc3nc4ccccc4[nH]3)CC2)cc1C | 5.8* | 3 | -5 | -2 | 92 | -2 | 17* | 0 | 5
c1ccc2[nH]c(NCc3ccc4c(c3)OCO4)nc2c1 | 18* | -2 | 0 | -1 | 101 | -3 | 30* | 3 | 14
COc1ccc(S(=O)(=O)N2CCOCC2)cc1NC(=O)CCNC(=O)c1ccc([N+](=O)[O-])cc1 | 0 | -1 | -3 | 0 | 99 | 3 | nt | nt | nt
O=C(CN1C2=NCCCN2c2ccccc21)c1ccc(Cl)cc1Cl | 12* | -1 | -5 | -2 | 99 | 2 | 28* | 12 | 13
COC(=O)CCC(=O)Nc1ccc(NC(=O)CCC(=O)OC)cc1 | 0 | 8 | 3 | -2 | 99 | 1 | nt | nt | nt
CN(C(=O)COC(=O)c1nn(C)c(=O)c2ccccc12)c1c(N)n(Cc2ccccc2)c(=O)[nH]c1=O | 0 | 0 | 14 | -3 | 102 | 2 | nt | nt | nt
O=C(NNC(=O)c1cc(-c2ccc(Cl)cc2Cl)nc2ccccc12)Nc1ccccc1 | 39* | -3 | 5 | 0 | 93 | 4 | 95* | 1 | 80*
CC(C)CCN1CCN(Cc2ccc(C#CCCO)cc2)CC1CCO (centres undefined) | 0 | 0 | 0 | -2 | 102 | 2 | nt | nt | nt
O=C(NCc1nc2ccccc2[nH]1)C1=C[C@@H](C2CCCCC2)C[C@@H](OCCCCO)O1 | 48* | 0 | 3 | -1 | 101 | 2 | 83* | -7 | 62*
Cc1ccc(C(=O)NCC(=O)OC(C)C(=O)NC2CCCCC2C)cc1C (centres undefined) | 0 | 0 | 2 | 0 | 98 | -1 | nt | nt | nt
OC(c1cc(Cl)cc(Cl)c1)c1ncc(-c2ccccc2F)[nH]1 (centres undefined) | 30* | 0 | 0 | 2 | 100 | 2 | 67* | 5 | 43*
C=CCn1c(SCC(=O)NCCO)nc2sc(C)c(C)c2c1=O | 0 | 3 | -3 | 0 | 102 | -7 | nt | nt | nt
SMILES | TbMetRS inhib | iPSC survival up | Exocytosis inh | MC4R ag barr | ABCB6 inh 2 | MC4R antag cAMP | TbMetRS confirm | Jurkat cytotox | TbMetRS FP orth
Cc1ccc(-c2nnc(NCc3nc4ccccc4[nH]3)c3ccccc23)cc1S(=O)(=O)N(C)C | 13* | 3 | -1 | -2 | 95 | 3 | 24* | 4 | 16
CCOc1ccccc1N1CCN(C(=O)c2cc[n+]([O-])cc2)CC1 | 0 | -2 | 0 | -2 | 94 | 3 | nt | nt | nt
O=C(Nc1cccc(S(=O)(=O)N2CCOCC2)c1)c1ccc(Cl)c([N+](=O)[O-])c1 | 7.7* | -2 | 2 | -4 | 91 | -55 | 19* | 21* | 15
Cc1cccc(NC(=O)c2ccc(-n3cncn3)c([N+](=O)[O-])c2)c1 | 20* | 1 | -9 | -1 | 98 | 3 | 57* | -1 | 29*
O=C(NCc1nc2ccccc2[nH]1)c1cccc(S(=O)(=O)N2CCCC2)c1 | 7.9* | 1 | 1 | -1 | 97 | -2 | 19* | -7 | 14
COC(=O)c1cccc(NC(=O)Cn2nnc3ccccc32)c1 | 14* | 1 | 0 | 0 | 89 | 0 | 27* | -1 | 15
COc1ccc(C(=O)C2CCCN(C(=O)C3=CCCC3)C2)cc1OC (centres undefined) | 0 | 1 | 0 | -2 | 98 | 25 | nt | nt | nt
Cc1ccc2nc(NCc3ccccc3)[nH]c2c1 | 17* | -3 | 6 | -3 | 102 | -21 | 28* | 70* | 13
CCOc1cc(/C=C2\SC(=O)N=C2N)ccc1O | 32* | -2 | -12 | -2 | 104 | -21 | 44* | 14 | 19*
Cc1ccc2nc(SC(C)C(=O)NCc3ccc4c(c3)OCO4)[nH]c2c1 (centres undefined) | 13* | -1 | -2 | -1 | 97 | 1 | 35* | 2 | 14
COCC(=O)N(Cc1cc2cc(C)ccc2[nH]c1=O)c1cccc(C)c1C | 5.6* | 0 | -1 | -1 | 99 | 5 | 12* | -2 | -1
CC(=O)c1ccc(N2CCN(C(=O)c3cc(-c4ccncc4)nc4ccc(Cl)cc34)CC2)cc1 | 0 | 0 | -10 | 1 | 98 | -6 | nt | nt | nt
O=C(CCCOc1ccc(Cl)cc1Cl)NCCc1nnc2ccccn12 | 7.8* | 0 | -3 | -2 | 104 | 1 | 19* | 0 | 12
Cn1cnc(S(=O)(=O)NCc2ccccc2)c1 | 0 | 0 | 0 | -3 | 92 | 9 | nt | nt | nt
N#C/C(=C/c1ccc2c(c1)OCO2)C(=O)Nc1ccc(O)cc1 | -1 | -1 | 4 | -1 | 91 | -14 | nt | nt | nt
